Columns and labels:
Toxoplasma gondii [1] = experiment: Antiparasitic activity against hypoxanthine-guanine-xanthine phosphoribosyltransferase gene knock out Toxoplasma gondii expressing Cryptosporidium parvum IMPDH infected in human foreskin fibroblasts assessed as parasite proliferation by fluorescence assay; format: functional, organism-based
How it was run: (§1)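 T. gondii strains carrying a yellow fluorescent protein reporter, grown in hTERT-immortalized human foreskin fibroblasts. Parasite proliferation is followed by fluorescence. Because the parasites grow in the host fibroblasts, the read-out also reflects host cell toxicity.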

[2] = biological target: Inosine-5'-monophosphate dehydrogenase 2 (Homo sapiens, UniProt P12268); experiment: Inhibition of human IMPDH2
[3] = biological target: T1, Inosine-5'-monophosphate dehydrogenase (Cryptosporidium parvum, UniProt Q8T6T2); experiment: Inhibition of recombinant Cryptosporidium parvum IMPDH expressed in Escherichia coli assessed as NADH production preincubated for 5 mins by fluorescence assay
T1 sequence (Q8T6T2 whole entry): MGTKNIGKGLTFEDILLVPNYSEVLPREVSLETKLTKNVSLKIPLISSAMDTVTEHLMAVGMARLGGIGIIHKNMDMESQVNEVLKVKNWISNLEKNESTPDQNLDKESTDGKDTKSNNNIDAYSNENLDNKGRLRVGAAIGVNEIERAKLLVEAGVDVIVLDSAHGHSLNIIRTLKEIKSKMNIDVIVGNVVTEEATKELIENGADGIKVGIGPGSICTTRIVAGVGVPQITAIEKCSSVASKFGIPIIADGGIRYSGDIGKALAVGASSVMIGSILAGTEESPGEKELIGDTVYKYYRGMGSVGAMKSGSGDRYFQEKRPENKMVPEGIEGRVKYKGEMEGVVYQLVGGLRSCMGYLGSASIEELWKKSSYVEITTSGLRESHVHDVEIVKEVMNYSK
How it was run: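 Enzyme activity was tracked as NADH production across varying inhibitor concentrations. Values are the mean of three independent determinations unless otherwise flagged.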

Cryptosporidium parvum [4] = experiment: Antiparasitic activity against Cryptosporidium parvum infection model; format: functional, organism-based
[5] = biological target: T1, Inosine-5'-monophosphate dehydrogenase; experiment: Inhibition of recombinant Cryptosporidium parvum IMPDH expressed in Escherichia coli assessed as NADH production preincubated for 5 mins by fluorescence assay in presence of bovine serum albumin
How it was run: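 NADH production was followed at varying inhibitor concentrations, with 0.05% fatty-acid-free bovine serum albumin added to gauge non-specific binding. Values are the mean of three independent determinations unless otherwise flagged.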

Toxoplasma gondii [6] = experiment: Antiparasitic activity against wild type Toxoplasma gondii expressing endogenous IMPDH infected in human foreskin fibroblasts assessed as inhibition of parasite proliferation by fluorescence assay; format: functional, organism-based; how it was run: as §1
Toxoplasma gondii [7] = experiment: Selectivity ratio of EC50 for wild type Toxoplasma gondii expressing endogenous IMPDH to EC50 for hypoxanthine-guanine-xanthine phosphoribosyltransferase gene knock out Toxoplasma gondii expressing Cryptosporidium parvum IMPDH; format: functional
Cryptosporidium parvum [8] = experiment: Ratio of paromomycin EC50 to compound EC50 for Cryptosporidium parvum infection model; format: functional
[9] = biological target: Inosine-5'-monophosphate dehydrogenase 1 (Homo sapiens, UniProt P20839); experiment: Inhibition of human IMPDH1
Cryptosporidium parvum [10] = experiment: Antiparasitic activity against Cryptosporidium parvum infection model at 0.8 uM; format: functional; settings: read-out: GI

Inosine-5'-monophosphate dehydrogenase 1, sequence (P20839 whole entry): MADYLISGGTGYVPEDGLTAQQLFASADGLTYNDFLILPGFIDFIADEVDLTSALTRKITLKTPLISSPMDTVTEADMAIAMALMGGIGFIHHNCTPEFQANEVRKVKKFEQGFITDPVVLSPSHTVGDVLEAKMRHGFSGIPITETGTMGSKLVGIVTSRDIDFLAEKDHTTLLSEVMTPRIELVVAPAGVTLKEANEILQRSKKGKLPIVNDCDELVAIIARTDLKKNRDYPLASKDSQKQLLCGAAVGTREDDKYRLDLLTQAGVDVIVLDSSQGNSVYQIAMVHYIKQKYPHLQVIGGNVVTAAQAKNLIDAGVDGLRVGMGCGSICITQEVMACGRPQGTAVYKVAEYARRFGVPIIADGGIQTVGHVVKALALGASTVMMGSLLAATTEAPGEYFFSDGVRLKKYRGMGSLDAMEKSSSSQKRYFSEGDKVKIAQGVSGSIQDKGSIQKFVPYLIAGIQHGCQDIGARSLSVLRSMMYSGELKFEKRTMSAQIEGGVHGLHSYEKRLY

Row | Compound | IC50 [2] | IC50 [3] | IC50 [5] | further results
1 | O=C(Cn1c(-c2nccs2)nc2ccccc21)Nc1ccc(Br)cc1 | > 5000 nM | 28 nM | 27 nM | EC50 (Toxoplasma gondii [1]): 300 nM; EC50 (Cryptosporidium parvum [4]): 700 nM; EC50 (Toxoplasma gondii [6]): > 23000 nM
2 | O=C(Cn1c(-c2cscn2)nc2ccccc21)Nc1ccc2ccccc2c1 | > 5000 nM | 7 nM | 20 nM | Ratio EC50 (Toxoplasma gondii [7]): 9; EC50 (Toxoplasma gondii [1]): 600 nM; EC50 (Cryptosporidium parvum [4]): 900 nM; EC50 (Toxoplasma gondii [6]): 5000 nM; Ratio EC50 (Cryptosporidium parvum [8]): 2
3 | CC(C(=O)Nc1ccc(Cl)c(Cl)c1)n1c(-c2cscn2)nc2ccccc21 (stereo unspecified) | > 5000 nM | 240 nM | 300 nM | –
4 | COc1ccc(NC(=O)Cn2c(-c3cscn3)nc3ccccc32)cc1 | > 50000 nM | – | – | IC50 [9]: > 50000 nM
5 | CSc1ccc(NC(=O)Cn2c(-c3cscn3)nc3ccccc32)cc1 | > 5000 nM | 120 nM | 69 nM | –
6 | CC(C)c1ccc(NC(=O)Cn2c(-c3cscn3)nc3ccccc32)cc1 | > 5000 nM | 5000 nM | – | –
7 | O=C(Cn1c(-c2cscn2)nc2ccccc21)Nc1ccc(F)cc1 | > 5000 nM | 900 nM | – | –
8 | O=C(Cn1c(-c2cscn2)nc2ccccc21)Nc1ccc(C(F)(F)F)cc1 | > 5000 nM | 220 nM | 330 nM | –
9 | N#Cc1ccc(NC(=O)Cn2c(-c3cscn3)nc3ccccc32)cc1 | > 5000 nM | 370 nM | – | –
10 | O=C(Cn1c(-c2cscn2)nc2ccccc21)Nc1ccc(Br)cc1 | > 5000 nM | 60 nM | – | –
11 | CS(=O)(=O)c1ccc(NC(=O)Cn2c(-c3cscn3)nc3ccccc32)cc1 | > 5000 nM | 5000 nM | – | –
12 | O=C(Cn1c(-c2cscn2)nc2ccccc21)Nc1ccc(OC(F)(F)F)cc1 | > 5000 nM | 140 nM | – | –
13 | O=C(Cn1c(-c2cscn2)nc2ccccc21)Nc1ccccc1Cl | > 5000 nM | 5000 nM | – | –
14 | O=C(Cn1c(-c2cscn2)nc2ccccc21)Nc1cccc(Cl)c1 | > 5000 nM | 490 nM | 1430 nM | –
15 | O=C(Cn1c(-c2cscn2)nc2ccccc21)Nc1ccc(Cl)c(Cl)c1 | > 5000 nM | 30 nM | 90 nM | –
16 | N#Cc1cc(NC(=O)Cn2c(-c3cscn3)nc3ccccc32)ccc1Cl | > 5000 nM | 30 nM | 60 nM | –
17 | O=C(Cn1c(-c2cscn2)nc2ccccc21)Nc1ccc(Cl)c2ccccc12 | > 5000 nM | 5000 nM | – | –
18 | CC(C(=O)Nc1ccc(Cl)cc1)n1c(-c2cscn2)nc2ccccc21 (stereo unspecified) | > 5000 nM | 60 nM | 80 nM | –
19 | CC(C)C(C(=O)Nc1ccc(Cl)cc1)n1c(-c2cscn2)nc2ccccc21 (stereo unspecified) | > 5000 nM | 5000 nM | – | –
20 | O=C(Cn1c(-c2cscn2)nc2ccccc21)NCc1ccc(Cl)cc1 | > 5000 nM | – | – | –

Row | Compound | IC50 [2] | IC50 [3] | IC50 [5] | further results
21 | O=C(Cn1c(-c2nccs2)nc2ccccc21)Nc1ccc(Cl)cc1 | > 5000 nM | 30 nM | 50 nM | –
22 | CC(C(=O)Nc1ccc(Cl)cc1)n1c(-c2nccs2)nc2ccccc21 (stereo unspecified) | > 5000 nM | 23 nM | 30 nM | –
23 | O=C(Cn1c(-c2nccs2)nc2ccccc21)Nc1ccc(Cl)c(Cl)c1 | > 5000 nM | 18 nM | 50 nM | Ratio EC50 (Toxoplasma gondii [7]): 5; EC50 (Toxoplasma gondii [1]): 700 nM; EC50 (Cryptosporidium parvum [4]): 1700 nM; EC50 (Toxoplasma gondii [6]): 3000 nM; Ratio EC50 (Cryptosporidium parvum [8]): 2
24 | O=C(Cn1c(-c2nccs2)nc2ccccc21)Nc1ccc2ccccc2c1 | > 5000 nM | 8 nM | 20 nM | Ratio EC50 (Toxoplasma gondii [7]): 30; EC50 (Toxoplasma gondii [1]): 500 nM; inhibition of growth at 0.8 µM (Cryptosporidium parvum [10]): 80%; EC50 (Cryptosporidium parvum [4]): < 800 nM; EC50 (Toxoplasma gondii [6]): 17000 nM; Ratio EC50 (Cryptosporidium parvum [8]): 2
25 | O=C(Cn1c(-c2cncs2)nc2ccccc21)Nc1ccc(Cl)cc1 | > 5000 nM | 35 nM | 60 nM | –
26 | O=C(Cn1c(-c2cccs2)nc2ccccc21)Nc1ccc(Cl)cc1 | > 5000 nM | 20 nM | 60 nM | –
27 | Cn1cc(-c2nc3ccccc3n2CC(=O)Nc2ccc(Cl)cc2)cn1 | > 5000 nM | 35 nM | 42 nM | –
28 | O=C(Cn1c(-c2ccccn2)nc2ccccc21)Nc1ccc(Cl)cc1 | > 5000 nM | 43 nM | 90 nM | –
29 | O=C(Cn1c(-c2ccccn2)nc2ccccc21)Nc1ccc(Cl)c(Cl)c1 | > 5000 nM | 22 nM | 40 nM | –
30 | O=C(Cn1c(-c2ccccn2)nc2ccccc21)Nc1ccc2ccccc2c1 | > 5000 nM | – | 14 nM | EC50 (Toxoplasma gondii [1]): 300 nM; EC50 (Toxoplasma gondii [6]): 2700 nM
31 | N#Cc1cc(NC(=O)Cn2c(-c3ccccn3)nc3ccccc32)ccc1Cl | > 5000 nM | 22 nM | 40 nM | –
32 | O=C(Cn1c(-c2ccc[nH]2)nc2ccccc21)Nc1ccc(Cl)cc1 | > 5000 nM | 80 nM | 120 nM | –
33 | O=C(Cn1c(-c2ncco2)nc2ccccc21)Nc1ccc(Cl)cc1 | > 5000 nM | 170 nM | 230 nM | –
34 | O=C(Cn1c(-c2ccccc2)nc2ccccc21)Nc1ccc(Cl)cc1 | > 5000 nM | 210 nM | 280 nM | –
35 | O=C(Cn1c(-c2ccc(Cl)cc2)nc2ccccc21)Nc1ccc(Cl)cc1 | > 5000 nM | 450 nM | – | –
36 | O=C(Cn1c(-c2ccc(F)cc2)nc2ccccc21)Nc1ccc(Cl)cc1 | > 5000 nM | 870 nM | 1300 nM | –
37 | Cc1nc2ccccc2n1CC(=O)Nc1ccc(Cl)cc1 | > 5000 nM | 5000 nM | – | –
38 | O=C(Cn1c(-c2cscn2)nc2ccccc21)Nc1ccc(Cl)cc1 | > 5000 nM | 120 nM | 200 nM | –
39 | NC[C@@H]1O[C@H](O[C@H]2[C@@H](O)[C@H](O[C@@H]3[C@@H](O)[C@H](N)C[C@H](N)[C@H]3O[C@H]3O[C@H](CO)[C@@H](O)[C@H](O)[C@H]3N)O[C@@H]2CO)[C@H](N)[C@@H](O)[C@@H]1O [PAROMOMYCIN] | – | – | – | EC50 (Cryptosporidium parvum [4]): 65000 nM

Source: ChEMBL document CHEMBL1955781, “Structure-activity relationship study of selective benzimidazole-based inhibitors of Cryptosporidium parvum IMPDH” (Bioorg Med Chem Lett, 2012)
